{"source": "ChEMBL document CHEMBL3868590", "about": "“Quambalarine B, a Secondary Metabolite from Quambalaria cyanescens with Potential Anticancer Properties” (J Nat Prod, 2016)", "key": {"Jurkat [1]": {"system": "Jurkat", "assay": "Cytostatic activity against human Jurkat cells at 2 umol/L measured after 2 to 3 days using Burker counting chamber", "format": "functional, cell-based", "procedure,_shortened": "(§1)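 Cells were seeded at 2.5 × 10^5 cells/mL in DMSO-containing medium, with or without 2 μmol/L compound. Cells were counted daily in a Bürker chamber. PDL was calculated as log(Nf/N0)/log 2 over 6 days. Values are mean ± SD of three experiments, compared with DMSO controls.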"}, "[2]": {"assay": "Cytotoxicity against human Jurkat cells assessed as reduction in viable cells measured after 24 hrs by Hoechst-33258 staining-based FACS analysis", "format": "functional, cell-based", "procedure,_shortened": "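Leukemic lines kept in RPMI1640 with 10% FBS, penicillin/streptomycin, 37 °C, 5% CO2. Seeded at 2 × 10^5 cells/mL and exposed 24 h to a range of compound concentrations (DMSO stock); medium and DMSO negative controls. Live fraction taken from Hoechst 33258-negative singlets by flow cytometry. EC50 from five-parameter nonlinear regression.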"}, "REH [3]": {"system": "REH", "assay": "Cytostatic activity against human REH cells assessed as population doubling level at 2 umol/L after 6 days by Burker counting chamber (reference value: 3.55)", "format": "functional", "procedure,_shortened": "as §1"}, "Jurkat [4]": {"system": "Jurkat", "assay": "Cytostatic activity against eFluor670-labelled human Jurkat cells assessed as live cells at 2 umol/L measured on day 1 by Hoechst-33258 staining-based FACS analysis (reference value: 98.2%)", "format": "functional"}, "Jurkat [5]": {"system": "Jurkat", "assay": "Cytostatic activity against eFluor670-labelled human Jurkat cells assessed as live cells at 2 umol/L measured on day 2 by Hoechst-33258 staining-based FACS analysis (reference value: 97%)", "format": "functional"}, "Jurkat [6]": {"system": "Jurkat", "assay": "Cytostatic activity against eFluor670-labelled human Jurkat cells assessed as live cells at 2 umol/L measured on day 5 by Hoechst-33258 staining-based FACS analysis (reference value: 97%)", "format": "functional"}, "NALM-6 [7]": {"system": "NALM-6", "assay": "Cytostatic activity against eFluor670-labelled human NALM6 cells assessed as live cells at 2 umol/L measured immediately after compound addition by Hoechst-33258 staining-based FACS analysis (reference value: 95.8%)", "format": "functional"}, "NALM-6 [8]": {"system": "NALM-6", "assay": "Cytostatic activity against eFluor670-labelled human NALM6 cells assessed as live cells at 2 umol/L measured on day 3 by Hoechst-33258 staining-based FACS analysis (reference value: 98.6%)", "format": "functional"}, "REH [9]": {"system": "REH", "assay": "Cytostatic activity against eFluor670-labelled human REH cells assessed as live cells at 2 umol/L measured on day 2 by Hoechst-33258 staining-based FACS analysis (reference value: 90.8%)", "format": "functional"}, "REH [10]": {"system": "REH", "assay": "Cytostatic activity against eFluor670-labelled human REH cells assessed as live cells at 2 umol/L measured on day 5 by Hoechst-33258 staining-based FACS analysis (reference value: 85.6%)", "format": "functional"}, "[11]": {"assay": "Cytotoxicity against CD14+ monocytes in human PBMC population assessed as viable cells at 15 umol/L measured after 24 hrs by Hoechst-33258 staining-based FACS analysis (reference value: 13.8%)", "format": "toxicity, cell-based, Monocyte", "settings": "read-out: Activity", "procedure,_shortened": "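PBMC were isolated from blood on a Ficoll-Paque gradient and seeded at 1 × 10^5 cells/well in 400 μL RPMI1640. Cells were exposed to a range of compound concentrations for 24 h. Viable CD3+, CD14+ and CD20+ populations were measured as Hoechst 33258-negative singlets by flow cytometry. EC50 was obtained by five-parameter nonlinear regression.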"}, "[12]": {"assay": "Cytotoxicity against PHA/LPS-stimulated CD3-positive T-lymphocytes in eFluor-670-labeled human PBMC assessed as proliferation index at 2 umol/L administered post 18 hrs of PHA/LPS-stimulation measured after 72 hrs by Hoechst-33258 staining-based FACS analysis (reference value: 1.58)", "format": "toxicity", "settings": "t-cell, 2 µM", "procedure,_shortened": "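PBMC were labelled with 1 μmol/L CPD, stimulated with PHA (5 μg/mL) plus LPS (1 μg/mL), and seeded at 3 × 10^5 cells/well in 300 μL. Compound was added after 18 h and left for 72 h. Cells were stained with anti-CD3. Unstimulated cells set the CPD+ gate. Proliferation index, division index and % divided were calculated for CPD+CD3+ Hoechst-negative cells.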"}, "Jurkat [13]": {"system": "Jurkat", "assay": "Decrease in C-MYC mRNA level in human Jurkat cells at EC50 measured after 24 hrs by RT-qPCR analysis", "format": "functional, cell-based"}, "[14]": {"molecular_target": "Myc proto-oncogene protein (Homo sapiens) (UniProt P01106)", "sequence (P01106 whole entry)": "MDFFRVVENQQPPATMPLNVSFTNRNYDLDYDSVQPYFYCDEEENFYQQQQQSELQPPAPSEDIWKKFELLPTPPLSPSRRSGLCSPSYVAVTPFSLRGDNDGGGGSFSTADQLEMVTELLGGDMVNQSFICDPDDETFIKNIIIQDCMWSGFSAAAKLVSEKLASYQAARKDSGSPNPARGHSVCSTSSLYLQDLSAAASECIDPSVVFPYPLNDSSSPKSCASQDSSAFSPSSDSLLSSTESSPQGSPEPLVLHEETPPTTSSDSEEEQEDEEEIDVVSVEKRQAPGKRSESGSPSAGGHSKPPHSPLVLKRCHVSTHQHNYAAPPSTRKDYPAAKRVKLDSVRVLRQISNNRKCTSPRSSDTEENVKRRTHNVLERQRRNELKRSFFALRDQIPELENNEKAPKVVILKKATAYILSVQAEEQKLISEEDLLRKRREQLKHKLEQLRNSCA", "assay": "Inhibition of C-MYC in human Jurkat cells assessed as decrease in LDHA level at EC50 measured after 24 hrs by RT-qPCR analysis", "format": "cell-based"}, "[15]": {"molecular_target": "Myc proto-oncogene protein (Homo sapiens) (UniProt P01106)", "assay": "Inhibition of C-MYC in human NALM6 cells assessed as decrease in LDHA level at EC50 measured after 24 hrs by RT-qPCR analysis", "format": "cell-based", "settings": "NALM-6"}, "[16]": {"molecular_target": "Myc proto-oncogene protein (Homo sapiens) (UniProt P01106)", "assay": "Inhibition of C-MYC in human REH cells assessed as decrease in LDHA level at EC50 measured after 24 hrs by RT-qPCR analysis", "format": "cell-based"}, "[17]": {"molecular_target": "Myc proto-oncogene protein (Homo sapiens) (UniProt P01106)", "assay": "Inhibition of C-MYC in human Jurkat cells assessed as decrease in GLS level at EC50 measured after 24 hrs by RT-qPCR analysis", "format": "cell-based"}, "[18]": {"molecular_target": "Myc proto-oncogene protein (Homo sapiens) (UniProt P01106)", "assay": "Inhibition of C-MYC in human NALM6 cells assessed as decrease in GLS level at EC50 measured after 24 hrs by RT-qPCR analysis", "format": "cell-based", "settings": "NALM-6"}, "[19]": {"molecular_target": "Myc proto-oncogene protein (Homo sapiens) (UniProt P01106)", "assay": "Inhibition of C-MYC in human NALM6 cells assessed as decrease in PKM2 level at EC50 measured after 24 hrs by RT-qPCR analysis", "format": "cell-based", "settings": "NALM-6"}, "[20]": {"molecular_target": "Myc proto-oncogene protein (Homo sapiens) (UniProt P01106)", "assay": "Inhibition of C-MYC in human REH cells assessed as decrease in PKM2 level at EC50 measured after 24 hrs by RT-qPCR analysis", "format": "cell-based"}, "NALM-6 [21]": {"system": "NALM-6", "assay": "Inhibition of P70S6K in human NALM6 cells assessed as decrease in C-MYC expression measured after 24 hrs by immunoblot analysis", "format": "cell-based", "procedure,_shortened": "(§2)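 Cells prepared as for RT-qPCR (7.5 × 10^5 cells/mL). Treated either with the line-specific EC50 concentration over a time course, or 24 h with graded concentrations up to that EC50. Cells washed with phosphatase inhibitors and lysed in RIPA; 40 μg protein per lane on SDS-PAGE, then nitrocellulose. Immunoblotted for C-MYC, P70S6K, p-P70S6K (Ser424) and actin.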"}, "REH [22]": {"system": "REH", "assay": "Inhibition of P70S6K in human REH cells assessed as decrease in C-MYC expression measured after 24 hrs by immunoblot analysis", "format": "cell-based", "procedure,_shortened": "as §2"}, "[23]": {"assay": "Downregulation of P70S6K protein expression in human REH cells at EC50 measured after 24 hrs by immunoblot analysis", "format": "functional, cell-based", "procedure,_shortened": "as §2"}, "[24]": {"assay": "Downregulation of P70S6K protein expression in human NALM6 cells at EC50 measured after 24 hrs by immunoblot analysis", "format": "functional, cell-based", "settings": "NALM-6", "procedure,_shortened": "as §2"}, "NALM-6 [25]": {"system": "NALM-6", "assay": "Inhibition of P70S6K in human NALM6 cells assessed as decrease in C-MYC expression at 2 to 20 umol/L by immunoblot analysis", "format": "cell-based", "settings": "TDE = time-dependent effect", "procedure,_shortened": "as §2"}, "[26]": {"assay": "Cytotoxicity against human PBMC assessed as reduction in viable cells measured after 24 hrs by Hoechst-33258 staining-based FACS analysis", "format": "toxicity, cell-based", "procedure,_shortened": "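Human PBMC isolated on a Ficoll-Paque gradient, seeded at 1 × 10^5 cells/well in RPMI1640. Exposed 24 h to a compound concentration range; medium and DMSO negative controls. Cells stained with Hoechst 33258 and read by flow cytometry; live-cell percentage from Hoechst-negative singlets. EC50 by five-parameter nonlinear regression.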"}}, "note": "Active and inactive are the calls of the source. The calls are words filed in the database; no cut-off is given here.", "data": [{"smiles": "CCCCCC(=O)C1=C(O)C(=O)c2c(O)c(O)cc(O)c2C1=O", "values": [{"measurement": "Activity", "setting": "Jurkat [1]", "value": "Active"}, {"measurement": "EC50", "setting": "[2]", "value": 7.41, "unit": "µM"}, {"measurement": "Activity", "setting": "REH [3]", "value": 1.32}, {"measurement": "Activity", "setting": "Jurkat [4]", "value": 88.4, "unit": "%"}, {"measurement": "Activity", "setting": "Jurkat [5]", "value": 70.1, "unit": "%"}, {"measurement": "Activity", "setting": "Jurkat [6]", "value": 25.5, "unit": "%"}, {"measurement": "Activity", "setting": "NALM-6 [7]", "value": 95.8, "unit": "%"}, {"measurement": "Activity", "setting": "NALM-6 [8]", "value": 98.1, "unit": "%"}, {"measurement": "Activity", "setting": "REH [9]", "value": 40.2, "unit": "%"}, {"measurement": "Activity", "setting": "REH [10]", "value": 4.17, "unit": "%"}, {"measurement": "viability at 24 h, 15 µM", "setting": "[11]", "value": 8.1, "unit": "%"}, {"measurement": "Activity_index", "setting": "[12]", "value": 1.23}, {"measurement": "Activity", "setting": "Jurkat [13]", "value": "Active"}, {"measurement": "inhibition", "setting": "[14]", "value": "Active"}, {"measurement": "inhibition", "setting": "[15]", "value": "Active"}, {"measurement": "inhibition", "setting": "[16]", "value": "Active"}, {"measurement": "inhibition", "setting": "[17]", "value": "Active"}, {"measurement": "inhibition", "setting": "[18]", "value": "Active"}, {"measurement": "inhibition", "setting": "[19]", "value": "Active"}, {"measurement": "inhibition", "setting": "[20]", "value": "Active"}, {"measurement": "inhibition", "setting": "NALM-6 [21]", "value": "Dose-dependent effect"}, {"measurement": "inhibition", "setting": "REH [22]", "value": "Dose-dependent effect"}, {"measurement": "Activity", "setting": "[23]", "value": "Active"}, {"measurement": "Activity", "setting": "[24]", "value": "Active"}, {"measurement": "inhibition", "setting": "NALM-6 [25]", "value": "Tde"}, {"measurement": "EC50 at 24 h", "setting": "[26]", "value": 56.1, "unit": "µM"}]}]}
